# How the values were obtained:
# Pseudomonas aeruginosa = test: Antibacterial activity against Pseudomonas aeruginosa PTCC 1074 after 24 hrs by microplate alamar blue assay; assay type: functional; conditions: for MIC: Pseudomonas aeruginosa, PTCC 1074, 24 h
# How it was run: (§1)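 Bacteria from Persian type culture collection grown in Mueller–Hinton broth. Inoculum suspensions adjusted to 0.5 McFarland, final inoculum 1.5 ×10⁴. Compounds dissolved in DMSO, serially diluted twofold across the 8–512 range in 96-well plates, Alamar Blue added, sealed plates incubated 24 h at 37 °C. MIC is the lowest concentration preventing the blue-to-pink colour change. Ciprofloxacin was the reference drug.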
# Staphylococcus aureus = test: Antibacterial activity against Staphylococcus aureus PTCC 1337 after 24 hrs by microplate alamar blue assay; assay type: functional; conditions: for MIC: Staphylococcus aureus, PTCC 1337, 24 h; how it was run: as §1
# Candida albicans = test: Antifungal activity against Candida albicans PTCC 5027 after 48 hrs by microplate alamar blue assay; assay type: functional; conditions: for MIC: Candida albicans, PTCC 5027, 48 h
# How it was run: (§2)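 Fungi from Persian type culture collection, tested in RPMI 1640 buffered with MOPS at pH 7.0. Final inoculum 1.5 ×10⁵. Compounds in DMSO, twofold serial dilutions over 8–512 in 96-well plates with Alamar Blue, incubated 48 h at 25 °C. MIC is the lowest concentration blocking the blue-to-pink shift. Ketoconazole was the reference agent.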
# Escherichia coli = test: Antibacterial activity against Escherichia coli PTCC 1338 after 24 hrs by microplate alamar blue assay; assay type: functional; conditions: PTCC 1338, 24 h; how it was run: as §1
# [1] = test system: Salmonella enterica subsp. enterica; test: Antibacterial activity against Salmonella enteritidis PTCC 1091 after 24 hrs by microplate alamar blue assay; assay type: functional, Salmonella enterica subsp. enterica serovar Enteritidis; conditions: PTCC 1091, 24 h; how it was run: as §1
# Listeria monocytogenes = test: Antibacterial activity against Listeria monocytogenes PTCC 1165 after 24 hrs by microplate alamar blue assay; assay type: functional; conditions: PTCC 1165, 24 h; how it was run: as §1
# Bacillus subtilis = test: Antibacterial activity against Bacillus subtilis PTCC 1023 after 24 hrs by microplate alamar blue assay; assay type: functional; conditions: PTCC 1023, 24 h; how it was run: as §1
# Aspergillus niger = test: Antifungal activity against Aspergillus niger 5021 after 48 hrs by microplate alamar blue assay; assay type: functional; conditions: Aspergillus niger, 5021, 48 h; how it was run: as §2
# Aspergillus flavus = test: Antifungal activity against Aspergillus flavus PTCC 5003 after 48 hrs by microplate alamar blue assay; assay type: functional; conditions: PTCC 5003, 48 h; how it was run: as §2
Compound,-logMIC (Pseudomonas aeruginosa),-logMIC (Staphylococcus aureus),-logMIC (Candida albicans),MIC (Escherichia coli) [µg/mL],MIC [1] [µg/mL],MIC (Pseudomonas aeruginosa) [µg/mL],MIC (Staphylococcus aureus) [µg/mL],MIC (Listeria monocytogenes) [µg/mL],MIC (Bacillus subtilis) [µg/mL],MIC (Candida albicans) [µg/mL],MIC (Aspergillus niger) [µg/mL],MIC (Aspergillus flavus) [µg/mL]
Cc1cc(=O)oc2cc(NC(=O)c3cc(=O)c(OCc4ccccc4)co3)ccc12,3.59,3.89,3.89,,,,,,,,,
Cc1[nH]cc(CN(C)C)c(=O)c1O,3.59,3.29,,512,512,256,> 512,512,> 512,> 512,512,> 512
Cc1cc(=O)c(OCc2ccccc2)c(C(=O)Nc2cccc3ccccc23)o1,3.89,3.59,4.49,,,,,,,,,
Cc1cc(=O)c(OCc2ccccc2)c(C(=O)Nc2cnc3ccccc3c2)o1,3.89,3.89,3.89,,,,,,,,,
O=C(O)c1cc(=O)c(OCc2ccccc2)co1,3.89,3.59,3.89,,,,,,,,,
Cc1cc(=O)c(O)c(C(=O)Nc2cnc3ccccc3c2)o1,3.89,5.1,,,,,,,,,,
Cc1cc(=O)c(O)c(C(=O)Nc2cccnc2)o1,3.89,4.19,3.89,,,,,,,,,
CCCn1ccc(=O)c(O)c1C,3.89,3.29,3.29,128,128,512,16,512,256,256,512,256
O=c1cc(CCl)occ1O,4.19,3.59,3.89,> 512,> 512,> 512,> 512,> 512,> 512,512,128,16
O=c1cc(CO)occ1OCc1ccccc1,3.89,3.59,3.89,,,,,,,,,
Cc1c(O)c(=O)ccn1-c1cccc(O)c1,3.29,3.29,3.59,512,64,512,16,> 512,> 512,512,512,256
Cc1cc(=O)c(OCc2ccccc2)c(C(=O)Nc2cccnc2)o1,3.89,3.59,4.49,,,,,,,,,
O=c1cc(CO)occ1O [KOJIC ACID],3.89,3.59,3.89,,,,,,,,,
Cc1cc(=O)c(O)co1,3.59,3.59,3.89,> 512,> 512,256,> 512,512,> 512,128,512,512
O=C(O)c1cn(C2CC2)c2cc(N3CCNCC3)c(F)cc2c1=O [CIPROFLOXACIN],,,,,1,,0.5,1,0.06,,,
CCc1[nH]cc(CN2CCCCC2)c(=O)c1O,3.59,3.29,3.29,512,512,256,> 512,> 512,512,128,512,256
Cc1[nH]cc(CN2CCCCC2)c(=O)c1O,3.59,3.29,,64,16,512,16,64,32,128,512,> 512
